The source of these data is ChEMBL document CHEMBL1145100, “Structure-activity relationship of imidazo[1,2-a]pyridines as ligands for detecting beta-amyloid plaques in the brain” (J Med Chem, 2003).

The assay addresses Amyloid-beta precursor protein (Homo sapiens, UniProt P05067). Put plainly: Inhibition constant against [125I]-7 (TZDM) binding to Amyloid beta 1-40 aggregates. In short, it runs like this: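 Abeta40 peptide aggregated at 0.5 mg/mL in pH 7.4 buffer (10 mM sodium phosphate, 1 mM EDTA), 37 °C for 36-42 h with shaking. Competition in 1 mL of 40% EtOH: fibrils 10-50 nM final, radiotracer 0.05 nM, inhibitors 10^-5 to 10^-10 M. Nonspecific binding with 2 µM thioflavin-T. Incubated 3 h at room temperature, then GF/B filtration with 10% ethanol washes and gamma counting. Ki from nonlinear regression.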

SMILES strings stand for the structures.

Sequence of Amyloid-beta precursor protein (P05067 whole entry): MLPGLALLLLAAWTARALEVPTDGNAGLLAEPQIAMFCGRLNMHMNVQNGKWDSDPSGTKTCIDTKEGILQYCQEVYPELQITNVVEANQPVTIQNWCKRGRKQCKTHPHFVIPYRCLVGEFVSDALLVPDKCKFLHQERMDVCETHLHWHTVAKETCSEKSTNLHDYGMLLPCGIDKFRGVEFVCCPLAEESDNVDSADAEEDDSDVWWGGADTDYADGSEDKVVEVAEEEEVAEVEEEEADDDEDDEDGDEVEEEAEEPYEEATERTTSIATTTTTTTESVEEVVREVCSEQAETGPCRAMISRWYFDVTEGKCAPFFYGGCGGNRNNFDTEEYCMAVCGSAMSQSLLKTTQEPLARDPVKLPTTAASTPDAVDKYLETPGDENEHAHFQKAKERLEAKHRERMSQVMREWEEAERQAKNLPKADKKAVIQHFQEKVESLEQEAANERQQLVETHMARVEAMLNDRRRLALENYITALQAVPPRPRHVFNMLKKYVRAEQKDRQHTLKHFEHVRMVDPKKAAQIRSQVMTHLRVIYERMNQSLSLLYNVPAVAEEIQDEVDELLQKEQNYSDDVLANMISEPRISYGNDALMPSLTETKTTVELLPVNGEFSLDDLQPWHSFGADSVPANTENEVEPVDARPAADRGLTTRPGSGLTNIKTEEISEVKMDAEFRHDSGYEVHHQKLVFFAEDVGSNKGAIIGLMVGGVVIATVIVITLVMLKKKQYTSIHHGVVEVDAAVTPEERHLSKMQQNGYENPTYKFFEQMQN

As usually defined, the Ki is a measure of affinity in units of concentration, obtained from inhibition or displacement. The low end stands for higher affinity, the high end for lower affinity. `Cc1ccc2nc(-c3ccc(Br)cc3)cn2c1` registered a Ki of 638 nM.

Molecule `Cc1ccc2nc(-c3ccc(N(C)C)cc3)cn2c1` showed a Ki of 242 nM.

Molecule `CN(C)c1ccc(-c2cn3ccccc3n2)cc1` returned a Ki of more than 2000 nM.

In the case of `CN(C)c1ccc(-c2nc3ccccn3c2I)cc1`, the Ki was more than 2000 nM.

With `CNc1ccc(-c2cn3ccccc3n2)cc1`, the inhibition constant Ki is more than 1000 nM.
